Assay results: ChEMBL document CHEMBL1177757, “C(2)-Symmetric azobenzene-amino acid conjugates and their inhibition of Subtilisin Kexin Isozyme-1” (Bioorg Med Chem Lett, 2010)

Key:
[1] = molecular target: T1, Membrane-bound transcription factor site-1 protease (Homo sapiens, UniProt Q14703); experiment: Inhibition of human recombinant soluble Kexin isozyme 1
T1 sequence (Q14703 whole entry): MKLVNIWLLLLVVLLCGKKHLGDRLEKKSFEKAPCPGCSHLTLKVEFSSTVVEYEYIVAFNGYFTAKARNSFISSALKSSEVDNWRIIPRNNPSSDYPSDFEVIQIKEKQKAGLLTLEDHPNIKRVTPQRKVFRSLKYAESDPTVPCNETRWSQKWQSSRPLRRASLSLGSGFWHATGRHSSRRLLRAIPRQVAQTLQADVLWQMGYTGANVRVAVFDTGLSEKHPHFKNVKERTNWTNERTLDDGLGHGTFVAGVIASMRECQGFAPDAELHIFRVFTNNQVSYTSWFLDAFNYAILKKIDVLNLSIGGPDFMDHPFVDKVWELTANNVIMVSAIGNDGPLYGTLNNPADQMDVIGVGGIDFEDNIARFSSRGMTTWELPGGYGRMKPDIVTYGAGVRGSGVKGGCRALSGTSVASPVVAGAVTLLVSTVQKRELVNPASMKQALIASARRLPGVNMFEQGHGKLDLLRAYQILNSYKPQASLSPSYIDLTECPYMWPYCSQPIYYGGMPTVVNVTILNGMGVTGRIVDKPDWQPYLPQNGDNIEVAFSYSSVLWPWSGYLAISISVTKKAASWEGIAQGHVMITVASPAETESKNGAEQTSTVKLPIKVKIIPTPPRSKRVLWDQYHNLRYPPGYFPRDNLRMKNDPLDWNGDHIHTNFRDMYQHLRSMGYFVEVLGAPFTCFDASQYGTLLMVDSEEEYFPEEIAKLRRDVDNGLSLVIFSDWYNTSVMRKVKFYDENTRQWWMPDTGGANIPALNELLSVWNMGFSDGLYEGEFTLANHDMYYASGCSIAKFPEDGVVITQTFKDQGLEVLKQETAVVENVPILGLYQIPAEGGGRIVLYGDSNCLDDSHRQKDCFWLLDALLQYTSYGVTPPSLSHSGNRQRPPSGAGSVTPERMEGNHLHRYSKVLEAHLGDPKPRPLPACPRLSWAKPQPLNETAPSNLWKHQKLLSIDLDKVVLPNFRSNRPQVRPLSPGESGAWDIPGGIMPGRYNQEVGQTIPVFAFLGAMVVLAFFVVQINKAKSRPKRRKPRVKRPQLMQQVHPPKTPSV
Summary of the method: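 Recombinant soluble human SKI-1 (activity normalized to 10 pmol Abz-peptide released per µL per h, 37 °C). Only the E-form was tested, at varying concentrations, with quenched fluorogenic Abz-Q-GPC251–263-Tyx substrate in Tris/Mes/2 mM CaCl2 buffer at 37 °C. RFU (ex 320/em 420 nm) were read from 0–6 h and converted to cleavage rates. Ki came from Dixon plots at 0.1, 0.05 and 0.025 mM substrate.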

[2] = Chemical stability assessed as half life of degradation; format: physicochemical
Summary of the method: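 Z-isomer formed by long-wavelength UV irradiation, then its thermal reisomerization to the E-form followed. First-order rate constant (h⁻¹) and Z-isomer half-life (h) derived.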

Row | SMILES | Ki [1] | half-life [2]
1 | O=C(COc1ccccc1/N=N/c1ccccc1OCC(=O)NCC(=O)OCc1ccccc1)NCC(=O)OCc1ccccc1 | – | 77 h
2 | O=C(COc1ccccc1/N=N/c1ccccc1OCC(=O)N[C@@H](Cc1ccccc1)C(=O)O)N[C@@H](Cc1ccccc1)C(=O)O | 225 µM | –
3 | O=C(COc1ccccc1/N=N/c1ccccc1OCC(=O)N[C@@H](Cc1ccccc1)C(=O)N[C@@H](Cc1ccccc1)C(=O)OCc1ccccc1)N[C@@H](Cc1ccccc1)C(=O)N[C@@H](Cc1ccccc1)C(=O)OCc1ccccc1 | – | 28.9 h
4 | O=C(O)CNC(=O)COc1ccccc1/N=N/c1ccccc1OCC(=O)NCC(=O)O | 265 µM | –

The next lines start with the values.

Row | Ki [1] | half-life [2] | SMILES
5 | 125 µM | 31.5 h | CC(C)[C@H](NC(=O)COc1ccccc1/N=N/c1ccccc1OCC(=O)N[C@H](C(=O)OCc1ccccc1)C(C)C)C(=O)OCc1ccccc1
6 | 11.8 µM | 69.3 h | O=C(COc1ccccc1/N=N/c1ccccc1OCC(=O)N[C@@H](Cc1ccccc1)C(=O)OCc1ccccc1)N[C@@H](Cc1ccccc1)C(=O)OCc1ccccc1
7 | 140 µM | – | O=C(COc1ccccc1/N=N/c1ccccc1OCC(=O)N[C@@H](Cc1ccccc1)C(=O)N[C@@H](Cc1ccccc1)C(=O)O)N[C@@H](Cc1ccccc1)C(=O)N[C@@H](Cc1ccccc1)C(=O)O
8 | 75 µM | – | CC(C)[C@H](NC(=O)COc1ccccc1/N=N/c1ccccc1OCC(=O)N[C@H](C(=O)O)C(C)C)C(=O)O
